This is an account of results in ChEMBL document CHEMBL1649122, “Abc1p is a multidrug efflux transporter that tips the balance in favor of innate azole resistance in Candida krusei” (2009).

Usually MIC stands for the smallest concentration in the dilution series that meets the test's criterion for growth inhibition.

In brackets after ≈: the same amount, converted by molar mass. Activity calls are given as the source filed them. *1 amine or outer side, *2 acyl side, *3 side chain or, on linkers, in order; H or OH if unused. Where a SMILES comes first, the peptide text is derived from it. [ ]: non-standard residue; d: D form. X1 = CC[C@@H](C)[C@@H](O[*:1])C(=O)[*:2]; NMeVal(β-OH) = CN[C@H](C(=O)O)C(C)(C)O; NMeF = CN[C@@H](Cc1ccccc1)C(=O)O; aIle = CC[C@@H](C)[C@H](N)C(=O)O; NMeV = CN[C@H](C(=O)O)C(C)C

In experiment [1] the target is ATP binding cassette transporter Abc1p (Issatchenkia orientalis) (UniProt Q09GQ4). Description: Inhibition of Candida krusei ABC1 expressed in Saccharomyces cerevisiae isolate ADdelta at 7 nM. As to conditions: Pichia kudriavzevii.
The target is the same in experiment [2]. The experiment in a line: Inhibition of Candida krusei ABC1 expressed in Saccharomyces cerevisiae isolate ADdelta at 620 nM. The following applies: Pichia kudriavzevii. A digest of the protocol: (§1)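 Agarose disk-diffusion test of S. cerevisiae AD overexpressing C. krusei Abc1p, with the parent AD strain as comparison. Cells were pregrown from YPD overnight into CSM to mid-log at 30°C. They were seeded at OD600 0.008 in CSM with 0.6% agarose, overlaid on CSM agar (pH 7.0). Paper disks carrying set nmol amounts of xenobiotic were applied, and plates were incubated at 30°C for 48 h before reading growth inhibition zones.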

The target is the same in experiment [3]. The experiment in a line: Inhibition of Candida krusei ABC1 expressed in Saccharomyces cerevisiae isolate ADdelta at 16 nM. The following applies: Pichia kudriavzevii. The method in brief:
as §1

For experiment [4] the target is unchanged. Description: Inhibition of Candida krusei ABC1 expressed in Saccharomyces cerevisiae isolate ADdelta at 20 nM. The following applies: Pichia kudriavzevii.
For experiment [5] the target is unchanged. The experiment in a line: Inhibition of Candida krusei ABC1 expressed in Saccharomyces cerevisiae isolate ADdelta at 12 nM. The following applies: Pichia kudriavzevii. A digest of the protocol:
as §1

Experiment [6] deals with Saccharomyces cerevisiae. Description: Antimicrobial activity against Saccharomyces cerevisiae isolate ADdelta overexpressing Candida albicans ERG11A after 48 hrs by liquid microdilution assay. Type of experiment: functional. The method in brief:
(§2)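 Liquid broth microdilution susceptibility assay in CSM medium at pH 7.0, which was also the medium used for the expression studies. Fungal strains were maintained in YPD. The S. cerevisiae test strains carry C. krusei ABC1 or fungal ERG11 alleles integrated at the chromosomal PDR5 locus.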
In general terms: Dilution methods test growth across graded concentrations, often in twofold steps.

Experiment [7] has as its system Pichia kudriavzevii. The experiment in a line: Antimicrobial activity against Candida krusei NZCDC 89.102 after 48 hrs by liquid microdilution assay. It is filed as functional. As to conditions: NZCDC 89.102, 48 h. The method in brief:
as §2

The target of experiment [8] is ATP binding cassette transporter Abc1p (Issatchenkia orientalis) (UniProt Q09GQ4). The experiment in a line: Inhibition of Candida krusei ABC1 expressed in Saccharomyces cerevisiae isolate ADdelta at 23 nM. The following applies: Pichia kudriavzevii.
Experiment [9] relates to Saccharomyces cerevisiae. The experiment in a line: Antimicrobial activity against Saccharomyces cerevisiae isolate AD overexpressing Candida krusei ERG11C after 48 hrs by liquid microdilution assay. Type of experiment: functional. The method in brief: as §2
Experiment [10] deals with Pichia kudriavzevii. Description: Antimicrobial activity against Candida krusei IFO0011 after 48 hrs by CLSI method. It is filed as functional. The following applies: IFO0011, 48 h. A digest of the protocol: (§3)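 Azole MICs were determined by the CLSI M27-A2 broth microdilution reference method. They were interpreted against the CLSI breakpoints. Strains were maintained in YPD medium (1% yeast extract, 2% peptone, 2% glucose).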

The test system of experiment [11] is Saccharomyces cerevisiae. Description: Fold resistant, ratio of MIC for Saccharomyces cerevisiae isolate ADdelta overexpressing Saccharomyces cerevisiae ERG11 to MIC for Saccharomyces cerevisiae isolate ADdelta overexpressing Abc1p. It is filed as functional. A digest of the protocol: (§4)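 Fold resistance is the ratio of azole MICs between S. cerevisiae overexpressing strains. The MICs were measured by liquid broth microdilution in CSM medium at pH 7.0. The ERG11 or ABC1 constructs are integrated at the PDR5 locus.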

Experiment [12] has as its system Pichia kudriavzevii. The experiment in a line: Increase in ERG11 mRNA expression in Candida krusei B2400 at MIC concentration after 80 mins by hot-phenol extraction based Northern blotting. Type of experiment: functional, organism-based.
For experiment [13], the system named is Pichia kudriavzevii. Description: Antimicrobial activity against Candida krusei NZCDC 89.102 after 48 hrs by CLSI method. It is filed as functional. A digest of the protocol: as §3
In experiment [14] the test system is Saccharomyces cerevisiae. Description: Fold resistant, ratio of MIC for Saccharomyces cerevisiae isolate ADdelta overexpressing Candida krusei ERG11g to MIC for Saccharomyces cerevisiae isolate ADdelta overexpressing Abc1p. Type of experiment: functional. The method in brief: as §4
The subject of experiment [15] is Pichia kudriavzevii. Description: Antimicrobial activity against Candida krusei NZCDC 90.147 after 48 hrs by CLSI method. Type of experiment: functional. A digest of the protocol: as §3
In experiment [16] the test system is Pichia kudriavzevii. Description: Increase in ABC1 mRNA expression in Candida krusei B2399 at MIC concentration after 320 mins by hot-phenol extraction based Northern blotting. It is filed as functional, organism-based. The method in brief:
(§5)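 Northern blot. Logarithmically grown C. krusei B2399 was exposed to azoles for 60 min (FLC 1x MIC; VRC, MCZ, ITC 2x MIC) or to FLC at 1x MIC over a time course. About 100 OD units of cells were harvested. Total RNA was extracted with hot phenol, and 10 µg was run on 1.2% denaturing agarose. Blots were probed with radiolabelled ABC1 or ERG11, with ACT1 as internal control.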

In experiment [17] the test system is Saccharomyces cerevisiae. Description: Antimicrobial activity against Saccharomyces cerevisiae isolate ADdelta overexpressing Saccharomyces cerevisiae ERG11 after 48 hrs by liquid microdilution assay. Type of experiment: functional. The method in brief:
as §2

In experiment [18] the target is ATP binding cassette transporter Abc1p (Issatchenkia orientalis) (UniProt Q09GQ4). The experiment in a line: Inhibition of Candida krusei […] expressed in Saccharomyces cerevisiae isolate ADdelta assessed as fractional inhibitory concentration index at 2.5 ug/ml after 48 hrs by checkerboard susceptibility assay. As to conditions: Pichia kudriavzevii. A digest of the protocol:
(§6)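 Checkerboard susceptibility assay combining the Abc1p inhibitor with FLC or ITC. MICs were determined at various inhibitor concentrations. The fractional inhibitory concentration index was calculated for each combination.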

In experiment [19] the test system is Saccharomyces cerevisiae. The experiment in a line: Antimicrobial activity against Saccharomyces cerevisiae isolate ADdelta overexpressing Candida krusei ERG11g after 48 hrs by liquid microdilution assay. It is filed as functional. A digest of the protocol: as §2
Experiment [20] concerns Pichia kudriavzevii. The experiment in a line: Antimicrobial activity against Candida krusei NZCDC 89.021 after 48 hrs by CLSI method. Type of experiment: functional. The following applies: NZCDC 89.021, 48 h. The method in brief: as §3
Experiment [21] relates to Saccharomyces cerevisiae. Description: Antimicrobial activity against Saccharomyces cerevisiae isolate ADdelta overexpressing Abc1p after 48 hrs by liquid microdilution assay. Type of experiment: functional. A digest of the protocol: as §2
Experiment [22] has as its system Pichia kudriavzevii. The experiment in a line: Antimicrobial activity against Candida krusei B2399 after 48 hrs by CLSI method. It is filed as functional. The following applies: B2399, 48 h. The method in brief: as §3
Experiment [23] relates to Pichia kudriavzevii. The experiment in a line: Antimicrobial activity against Candida krusei NZCDC 89.221 after 48 hrs by CLSI method. Type of experiment: functional. A digest of the protocol: as §3
The subject of experiment [24] is Pichia kudriavzevii. Description: Increase in ERG11 mRNA expression in Candida krusei B2399 at > 200 ug/ml after up to 320 mins by hot-phenol extraction based Northern blotting. It is filed as functional, organism-based. A digest of the protocol:
as §5

For experiment [25], the system named is Pichia kudriavzevii. The experiment in a line: Antimicrobial activity against Candida krusei B2399 after 48 hrs by liquid microdilution assay. Type of experiment: functional. The following applies: B2399, 48 h. The method in brief: as §2
Experiment [26] concerns the target ATP binding cassette transporter Abc1p (Issatchenkia orientalis) (UniProt Q09GQ4). The experiment in a line: Inhibition of Candida krusei B2399 Abc1p assessed as fractional inhibitory concentration index at 2.5 ug/ml after 48 hrs by checkerboard susceptibility assay. As to conditions: Pichia kudriavzevii. A digest of the protocol: as §6
Experiment [27] deals with Pichia kudriavzevii. Description: Increase in ERG11 mRNA expression in Candida krusei B2399 at MIC concentration after 1 hr by hot-phenol extraction based Northern blotting. Type of experiment: functional, organism-based. The method in brief:
as §5

Experiment [28] has as its system Pichia kudriavzevii. The experiment in a line: Antimicrobial activity against Candida krusei NZCDC 89.021 after 48 hrs by liquid microdilution assay. Type of experiment: functional. As to conditions: NZCDC 89.021, 48 h. The method in brief:
as §2

For experiment [29], the system named is Pichia kudriavzevii. Description: Antimicrobial activity against Candida krusei NZCDC 90.147 after 48 hrs by liquid microdilution assay. It is filed as functional. The following applies: NZCDC 90.147, 48 h. The method in brief: as §2
Experiment [30] concerns Saccharomyces cerevisiae. Description: Fold resistant, ratio of MIC for Saccharomyces cerevisiae isolate ADdelta overexpressing Candida albicans ERG11A to MIC for Saccharomyces cerevisiae isolate ADdelta overexpressing Abc1p. It is filed as functional. A digest of the protocol:
as §4

Experiment [31] has as its system Pichia kudriavzevii. The experiment in a line: Antimicrobial activity against Candida krusei NZCDC 89.221 after 48 hrs by liquid microdilution assay. It is filed as functional. The following applies: NZCDC 89.221, 48 h. The method in brief: as §2
In experiment [32] the test system is Pichia kudriavzevii. The experiment in a line: Antimicrobial activity against Candida krusei IFO0011 after 48 hrs by liquid microdilution assay. The following applies: IFO0011, 48 h. It is filed as functional. The method in brief: as §2
Experiment [33] deals with Saccharomyces cerevisiae. Description: Fold resistant, ratio of MIC for Saccharomyces cerevisiae isolate ADdelta overexpressing Candida krusei ERG11C to MIC for Saccharomyces cerevisiae isolate ADdelta overexpressing Abc1p. Type of experiment: functional. A digest of the protocol: as §4
The target of experiment [34] is ATP binding cassette transporter Abc1p (Issatchenkia orientalis) (UniProt Q09GQ4). The experiment in a line: Inhibition of Candida krusei ABC1 expressed in Saccharomyces cerevisiae isolate ADdelta at 0.24 nM. As to conditions: Pichia kudriavzevii.

For `CC[C@@H](C)[C@@H]1NC(=O)[C@@H]2CCCN2C(=O)[C@H](Cc2ccccc2)N(C)C(=O)[C@H](Cc2ccccc2)NC(=O)[C@H](C(C)C)N(C)C(=O)[C@@H]([C@H](C)CC)OC(=O)[C@H](C(C)(C)O)N(C)C(=O)[C@H](CC(C)C)NC(=O)[C@H](C(C)C)N(C)C1=O` (cyclo(F[NMeF]P[aIle][NMeV]L[NMeVal(β-OH)][X1][NMeV])), the outcome in [1] was inactive.
As to `CN1CCN(CCCN2c3ccccc3Sc3ccc(C(F)(F)F)cc32)CC1`, in [2], the result was inactive.
Consider `CC/N=c1\cc2oc3cc(NCC)c(C)cc3c(-c3ccccc3C(=O)OCC)c-2cc1C`, for which the result in experiment [3] was Active.
As for `C=C1[C@@H](C)[C@H]2[C@H](Cc3ccccc3)NC(=O)[C@]23[C@H](OC(C)=O)/C=C/[C@@](C)(O)C(=O)[C@@H](C)C/C=C/[C@H]3[C@@H]1O`, the result in experiment [4] was Active.
As to `CC[C@@]1([C@@H]2O[C@@H]([C@H]3O[C@@](O)(CO)[C@H](C)C[C@@H]3C)C[C@@H]2C)CC[C@H]([C@]2(C)CC[C@]3(C[C@H](O)[C@@H](C)[C@@H]([C@@H](C)[C@@H](OC)[C@H](C)C(=O)O)O3)O2)O1`, in [5], the outcome was Active.
As for `OC(Cn1cncn1)(Cn1cncn1)c1ccc(F)cc1F` [FLUCONAZOLE], the minimal inhibitory concentration (MIC) in the experiment with Saccharomyces cerevisiae [6] was 2 µg/mL (≈ 6.53 µM); against Pichia kudriavzevii [7] it was 256 µg/mL (≈ 836 µM); with Saccharomyces cerevisiae [9], 4 µg/mL (≈ 13.1 µM); in the experiment on Pichia kudriavzevii [10], 128 µg/mL (≈ 418 µM); against Pichia kudriavzevii [13], 32 µg/mL (≈ 104 µM); in the experiment with Pichia kudriavzevii [15], 128 µg/mL (≈ 418 µM). In addition, the minimal inhibitory concentration (MIC) was 2 µg/mL (≈ 6.53 µM) against Saccharomyces cerevisiae [17]; 64 µg/mL (≈ 209 µM) with Saccharomyces cerevisiae [19]; 32 µg/mL (≈ 104 µM) against Pichia kudriavzevii [20]; 0.5 µg/mL (≈ 1.63 µM) in the experiment on Saccharomyces cerevisiae [21]; 32 µg/mL (≈ 104 µM) against Pichia kudriavzevii [22]; 32 µg/mL (≈ 104 µM) against Pichia kudriavzevii [23]. In addition, the minimum inhibitory concentration (MIC) against Pichia kudriavzevii [25], in the experiment with Pichia kudriavzevii [28], in the experiment on Pichia kudriavzevii [29], in the experiment with Pichia kudriavzevii [31] and with Pichia kudriavzevii [32] was 256 µg/mL (≈ 836 µM) in each case. Further, the result (in experiment [8]; in the experiment with Pichia kudriavzevii [24]) was inactive. The ratio in the experiment with Saccharomyces cerevisiae [11] was 4; in the experiment on Saccharomyces cerevisiae [14], 128; in the experiment on Saccharomyces cerevisiae [30], 4; in the experiment with Saccharomyces cerevisiae [33] it was 8. In addition, the result in the experiment with Pichia kudriavzevii [12], in the experiment with Pichia kudriavzevii [16] and in the experiment with Pichia kudriavzevii [27] was Active. Besides, the fractional inhibitory concentration index (FICI) in experiment [18] was 0.112; in experiment [26], 0.35.
As to `C/C1=C/C(=O)O[C@@H]2C[C@@H](CC[C@H](C)/C=C\C=C\CC1)O[C@@](O)([C@@H]1CSC(=O)N1)C2`, the outcome in experiment [34] was Active.
